This is an account of results in ChEMBL document CHEMBL4145618, “Constraining Endomorphin-1 by β,α-Hybrid Dipeptide/Heterocycle Scaffolds: Identification of a Novel κ-Opioid Receptor Selective Partial Agonist” (J Med Chem, 2018).

The target of series [1] is T1, Mu-type opioid receptor (Homo sapiens, UniProt P35372). Nature of the series: Agonist activity at human mu opioid receptor expressed in HEK293 assessed as inhibition forskolin-induced cAMP accumulation at 0.00001 to 100 uM after 15 mins by EIA relative to control. It is filed as functional, cell-based. Put shortly:
(§1)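 Whole HEK-293 cells stably expressing human KOR or MOR, in serum-free medium with 0.5 mM IBMX. Cells exposed 15 min at 37°C to 10 µM forskolin, with or without test agent. KOR co-treatment run: U50,488 1 pM–100 µM with or without 1 µM test agent. cAMP measured by enzyme immunoassay.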
(In general: cAMP levels reflect the balance of adenylyl cyclase and phosphodiesterase activity.)

Series [2] deals with Delta-type opioid receptor (Homo sapiens, UniProt P41143). The experiment in a line: Displacement of [3H]diprenorphine from human delta opioid receptor expressed in HEK293 cell membranes after 2 hrs by liquid scintillation spectrometry. In general terms: Displacement assays read how much labelled ligand stays bound in the presence of the test substance.
Sequence of Delta-type opioid receptor (P41143 whole entry): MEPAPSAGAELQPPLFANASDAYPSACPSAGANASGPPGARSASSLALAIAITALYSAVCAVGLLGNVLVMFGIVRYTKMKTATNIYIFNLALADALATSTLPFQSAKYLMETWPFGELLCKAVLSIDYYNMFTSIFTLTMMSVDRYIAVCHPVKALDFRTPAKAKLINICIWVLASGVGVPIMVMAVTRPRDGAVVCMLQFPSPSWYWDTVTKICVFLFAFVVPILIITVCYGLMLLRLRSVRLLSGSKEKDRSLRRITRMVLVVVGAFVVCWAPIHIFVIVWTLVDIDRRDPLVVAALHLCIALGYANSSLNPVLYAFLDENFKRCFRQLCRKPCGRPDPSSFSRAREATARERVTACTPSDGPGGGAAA
Series [3] concerns the target T2, Kappa-type opioid receptor (Homo sapiens, UniProt P41145). Nature of the series: Displacement of [3H]U69,593 from human kappa opioid receptor expressed in HEK293 cell membranes after 2 hrs by liquid scintillation spectrometry. Put shortly:
(§2)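 Membranes from HEK-293 cells stably expressing human opioid receptors. Radioligands: [3H]DAMGO for MOR, [3H]diprenorphine for DOR, [3H]U69,593 for KOR. Competitor range 10^-12–10^-4 M, 120 min at 25°C, Tris-HCl buffer with 0.3% BSA. Unlabelled ligands defined nonspecific binding. Bound label collected on 0.3% polyethylenimine-presoaked filters and counted by liquid scintillation. Ki from IC50 via Cheng-Prusoff.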

For series [4], the target named is T1, Mu-type opioid receptor. Nature of the series: Displacement of [3H]DAMGO from human mu opioid receptor expressed in HEK293 cell membranes after 2 hrs by liquid scintillation spectrometry. The essentials:
as §2

Series [5] has as its target T2, Kappa-type opioid receptor. Nature of the series: Agonist activity at human kappa opioid receptor expressed in HEK293 assessed as inhibition forskolin-induced cAMP accumulation after 15 mins by EIA. It is filed as functional, cell-based. The essentials:
as §1

Series [6] relates to Mus musculus. Nature of the series: Antinociceptive activity in CD1 mouse assessed as increase in latency to response at 20 mg/kg, ip measured at 15 mins post dose by tail immersion test relative to control. It is filed as functional. Put shortly:
(§3)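 Mouse warm-water tail immersion at 52 ± 0.5 °C. Control withdrawal latency recorded before dosing; only mice responding within 5 s were used. Vehicle or compound given ip at 10 or 20 mg/kg. Where stated, norBNI 10 mg/kg given 30 min before compound. Test latency taken with 10 s cutoff. MPE% = 100 × (TL − CL)/(10 − CL); n = 6.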

Series [7] is described as follows: Drug metabolism in mouse serum assessed as compound hydrolysis after 1 hr by RP-HPLC analysis. It is filed as ADME, cell-free. Particulars: read-out: Drug metabolism. The essentials: (§4)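 Peptides incubated in mouse serum at 37°C for up to 4 h and sampled over time. Enzymatic activity stopped with cold acetonitrile, then centrifuged. Intact peptide in the supernatant quantified by reversed-phase HPLC, with ESI-MS analysis.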

Series [8] deals with Mus musculus. The experiment in a line: Antinociceptive activity in CD1 mouse assessed as increase in latency to response at 10 mg/kg, ip measured at 15 mins post dose by tail immersion test. It is filed as functional, organism-based. The essentials:
as §3

Series [9] has as its target T2, Kappa-type opioid receptor. The experiment in a line: Agonist activity at human kappa opioid receptor expressed in HEK293 assessed as inhibition forskolin-induced cAMP accumulation at 1 uM after 15 mins in presence of U50,488 by EIA. It is filed as functional, cell-based. The essentials: as §1
Series [10] deals with T2, Kappa-type opioid receptor. The experiment in a line: Agonist activity at human kappa opioid receptor expressed in HEK293 assessed as inhibition forskolin-induced cAMP accumulation at 0.00001 to 100 uM after 15 mins by cAMP EIA relative to control. It is filed as functional, cell-based. The essentials: as §1
The subject of series [11] is Mus musculus. Nature of the series: Antinociceptive activity in CD1 mouse assessed as increase in latency to response at 20 mg/kg, ip measured at 15 mins post dose in presence of KOR antagonist nor-BNI by tail immersion test. It counts as functional, organism-based. Put shortly:
as §3

In series [12] the test system is Mus musculus. The experiment in a line: Antinociceptive activity in CD1 mouse assessed as increase in latency to response at 20 mg/kg, ip measured at 30 mins post dose by tail immersion test relative to control. It is filed as functional. Put shortly:
as §3

A short description of series [13]: Drug metabolism in mouse serum assessed as compound hydrolysis after 4 hrs by RP-HPLC analysis. It counts as ADME, cell-free. The conditions noted are these: read-out: Drug metabolism. The essentials: as §4
Series [14] concerns the target T1, Mu-type opioid receptor. Nature of the series: Agonist activity at human mu opioid receptor expressed in HEK293 assessed as inhibition forskolin-induced cAMP accumulation after 15 mins by EIA. It counts as functional, cell-based. Put shortly: as §1

pIC50, pKi: −log10 of the molar value. Calls of active or inactive are those of the source. A value given as a limit tells only on which side of the number the result lay.

T1 sequence (P35372 whole entry): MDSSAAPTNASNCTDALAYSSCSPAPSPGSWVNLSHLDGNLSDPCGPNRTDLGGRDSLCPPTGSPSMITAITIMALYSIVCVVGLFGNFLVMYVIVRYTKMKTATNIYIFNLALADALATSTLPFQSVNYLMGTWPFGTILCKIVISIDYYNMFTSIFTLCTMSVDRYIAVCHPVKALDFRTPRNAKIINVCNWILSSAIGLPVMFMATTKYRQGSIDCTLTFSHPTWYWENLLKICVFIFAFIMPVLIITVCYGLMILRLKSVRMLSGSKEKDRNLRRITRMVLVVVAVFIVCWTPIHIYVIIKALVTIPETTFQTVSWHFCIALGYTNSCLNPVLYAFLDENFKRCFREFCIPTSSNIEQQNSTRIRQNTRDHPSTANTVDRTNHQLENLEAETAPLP
T2 sequence (P41145 whole entry): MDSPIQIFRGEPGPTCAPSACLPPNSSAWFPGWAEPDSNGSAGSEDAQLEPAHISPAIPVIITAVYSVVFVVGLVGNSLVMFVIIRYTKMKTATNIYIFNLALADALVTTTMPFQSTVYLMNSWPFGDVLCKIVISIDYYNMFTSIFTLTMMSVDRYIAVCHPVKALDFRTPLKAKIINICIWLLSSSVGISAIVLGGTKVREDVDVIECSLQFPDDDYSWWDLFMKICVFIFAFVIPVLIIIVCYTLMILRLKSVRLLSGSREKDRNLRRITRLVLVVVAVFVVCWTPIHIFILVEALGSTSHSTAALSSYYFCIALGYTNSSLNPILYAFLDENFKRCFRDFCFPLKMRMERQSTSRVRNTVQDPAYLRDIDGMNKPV

Turning to `N[C@@H](Cc1ccc(O)cc1)C(=O)N1CCC[C@H]1C(=O)N[C@@H](Cc1c[nH]c2ccccc12)C(=O)N[C@@H](Cc1ccccc1)C(=O)O`, on Mu-type opioid receptor [1], the Emax is 53%.

In the case of `NC(=O)[C@H](Cc1ccccc1)NC(=O)[C@H](Cc1c[nH]c2ccccc12)N1C(=O)O[C@H](CNC(=O)[C@@H](N)Cc2ccc(O)cc2)C1=O`, the pKi (in series [2]; in series [3]; at Mu-type opioid receptor [4]) was below 4.00 in each case.

Regarding `NC(=O)[C@H](Cc1ccccc1)NC(=O)[C@@H](Cc1c[nH]c2ccccc12)N1C(=O)O[C@@H](CNC(=O)[C@@H](N)Cc2ccc(O)cc2)C1=O`, the pKi (in series [2]; in [3]; on Mu-type opioid receptor [4]) was below 4.00 in each case.

With `NC(=O)[C@H](Cc1ccccc1)NC(=O)[C@H](Cc1c[nH]c2ccccc12)N1C(=O)O[C@@H](CNC(=O)[C@@H](N)Cc2ccc(O)cc2)C1=O`, the pKi is below 4.00 in [2], 8.01 in series [3] and below 4.00 at Mu-type opioid receptor [4]. The pIC50 in series [5] was 9.66. Moreover, the MPE in the series on Mus musculus [6] is recorded as 60%; with Mus musculus [12], 42%. The metabolised at 1 h in series [7] is below 5%. Besides, in the series on Mus musculus [8], the outcome was Active. Further, in series [9], the inhibition was 40%. For the same compound, the Emax in [10] came to 40%. For the same compound, the result in the series with Mus musculus [11] was inactive.

Turning to `NC(=O)[C@H](Cc1ccccc1)NC(=O)[C@@H](Cc1c[nH]c2ccccc12)N1C(=O)O[C@H](CNC(=O)[C@@H](N)Cc2ccc(O)cc2)C1=O`, the pKi in [2] was below 4.00; in series [3], below 4.00; at Mu-type opioid receptor [4] it was 6.62. Moreover, the Emax on Mu-type opioid receptor [1] came out at 50%. The metabolised at 4 h in series [13] is below 10%. The pIC50 at Mu-type opioid receptor [14] is 10.80.

As usually defined, the Emax is the maximal effect, on the per cent scale that the assay sets. The pKi is −log10 of the Ki, conventionally taken in molar units. A lower pKi goes with a high Ki. In general, pIC50 refers to the negative decadic logarithm of the IC50, by convention in mol/L. As a reminder, the inhibition is the change of the read-out against control, counted positive when it falls.
